Results taken from ChEMBL document CHEMBL1140767, “Discovery and structure-activity relationship of N-phenyl-1H-pyrazolo[3,4-b]quinolin-4-amines as a new series of potent apoptosis inducers” (Bioorg Med Chem, 2008).
“And” between values parts separate entries of the source, which are not always exact repeats. Identical values can stand only once.

Columns and labels:
T47D [1] = test: Induction of apoptosis in human T47D cells assessed as caspase-3 activation; assay type: functional, cell-based
Outline: (§1)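 Cells grown in RPMI-1640 + 10% FCS, trypsinized, and resuspended at 0.65 × 10^6 cells/mL. Treated in 384-well plates with 0.005–10 µM final compound (1% DMSO) for 24 h. N-(Ac-DEVD)-N'-ethoxycarbonyl-R110 substrate was then added, and fluorescence (ex 485/em 525 nm) was read at 0 and 3 h. Activity is the net RFU ratio of test to control. EC50 from a sigmoidal fit at 50% maximal response; mean of ≥3 experiments ± SEM.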

HCT-116 [2] = test: Induction of apoptosis in human HCT116 cells assessed as caspase-3 activation; assay type: functional, cell-based; outline: as §1
SNU-398 [3] = test: Induction of apoptosis in human SNU398 cells assessed as caspase-3 activation; assay type: functional, cell-based; outline: as §1
T47D [4] = test: Antiproliferation activity against human T47D cells; assay type: functional
Outline: (§2)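 Cells in RPMI-1640 + 10% FCS, 5% CO2, 37 °C. Seeded at 4.4 × 10^4 cells/mL in 96-well plates and exposed to compound at 0.001–10 µM final (1% DMSO) for 48 h at 37 °C. Viability read by CellTiter-Glo luminescence. A 0.5 h plate gave the initial-cell baseline and untreated wells gave maximal proliferation. GI50 is the mean of ≥3 experiments ± SEM.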

HCT-116 [5] = test: Antiproliferation activity against human HCT116 cells; assay type: functional; outline: as §2
SNU-398 [6] = test: Antiproliferation activity against human SNU398 cells; assay type: functional; outline: as §2
T47D [7] = test: Induction of apoptosis in human T47D cells assessed as accumulation at S phase at […] after 24 hrs; assay type: functional
Outline: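 T47D cells treated with 50 nM compound, or DMSO as control, for 24 h or 48 h at 37 °C. Cells then stained with propidium iodide and analysed by flow cytometry for DNA-content histograms. Sub-diploid DNA content was taken to indicate apoptotic cells.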

EC50 (T47D [1]) [nM] | EC50 (HCT-116 [2]) [nM] | EC50 (SNU-398 [3]) [nM] | GI50 (T47D [4]) [nM] | GI50 (HCT-116 [5]) [nM] | GI50 (SNU-398 [6]) [nM] | SMILES | Activity (T47D [7])
> 10000 | > 10000 | > 10000 | > 10000 | > 10000 | > 10000 | COc1ccc(Nc2c3ccccc3nc3[nH]nc(C)c23)cc1 | 
> 10000 | > 10000 | > 10000 |  |  |  | CC(=O)c1ccc(Oc2c3ccccc3nc3c2c(C)nn3C)cc1 | 
510 | 480 | 270 |  |  |  | CCC(=O)c1ccc(Nc2c3cccc([N+](=O)[O-])c3nc3c2c(C)nn3C)cc1 | 
520 | 660 | 270 |  |  |  | CC(=O)c1ccc(Nc2c3ccccc3nc3c2c(C)nn3C)cc1 | 
1150 | 1360 | 730 |  |  |  | CC(=O)c1ccc(Nc2c3ccccc3nc3c2cnn3C)cc1 | 
7260 | > 10000 | > 10000 |  |  |  | COc1cccc(Nc2c3ccccc3nc3c2c(C)nn3C)c1 | 
> 10000 | > 10000 | > 10000 |  |  |  | CC(=O)c1ccc(Nc2c3ccccc3nc3c2c(C(C)C)nn3C)cc1 | 
450 | 660 | 440 | 560 | 500 | 170 | CC(=O)c1cccc(Nc2c3c(nc4ccccc24)CCC3)c1 | 
> 10000 | > 10000 | > 10000 |  |  |  | Cc1nn(C)c2nc3ccccc3c(Nc3ccc(C(=O)O)cc3)c12 | 
71 | 64 | 34 | 26 | 42 | 16 | CCC(=O)c1ccc(Nc2c3ccccc3nc3c2c(C)nn3C)cc1 | 13.6% and 7.6% and 18.8%
> 10000 | > 10000 | > 10000 |  |  |  | CC(=O)c1ccc(Nc2c3cc(C)ccc3nc3c2c(C)nn3C)cc1 | 
1110 | 940 | 660 |  |  |  | CC(=O)c1ccc(Nc2c3cccc(C)c3nc3c2c(C)nn3C)cc1 | 
5210 | 6080 | 1330 |  |  |  | COC(=O)c1ccc(N(C)c2c3ccccc3nc3c2c(C)nn3C)cc1 | 
540 | 670 | 270 |  |  |  | COC(=O)c1ccc(Nc2c3ccccc3nc3c2c(C)nn3C)cc1 | 
5470 | 6670 | 4990 |  |  |  | COc1ccc(Sc2c3ccccc3nc3c2c(C)nn3C)cc1 | 
140 | 330 | 53 | 590 | 930 | 140 | CCC(O)c1ccc(Nc2c3ccccc3nc3c2c(C)nn3C)cc1 (stereo not drawn) | 
> 10000 | > 10000 | > 10000 |  |  |  | Cc1nn(C)c2nc3ccccc3c(Nc3ccc(C(N)=O)cc3)c12 | 
210 | 190 | 150 |  |  |  | CCC(=O)c1ccc(Nc2c3ccccc3nc3c2c(C)nn3CC)cc1 | 
1010 | 1250 | 480 |  |  |  | COc1ccc(Nc2c3ccccc3nc3c2c(C)nn3C)cc1 | 
440 | 390 | 240 |  |  |  | Cc1nn(C)c2nc3ccccc3c(Nc3ccc(C(=O)C(C)C)cc3)c12 | 
